This is a sample that favours compounds with a hit; in the whole collection about 1.7% have one here.
Vif imaging: inhibitors of HIV Vif | inhibition, % at 7.49 µM | HEK293T cells, Vif self-association by quenched fluorescence, imaging, 24 h | hit rate 0.35% among 340,000; in the data active = inhibition above about 50%, passing the limit was not always enough; inconclusive = no clear call, values can overlap the other calls; inactive = below about 31%
Runt-CBFb FRET: inhibitors of human RUNX1 Runt domain binding to CBFb; AID 1496; inhibition, % at 20 µM; hit rate 0.46% among 220,000; Cerulean-Runt/Venus-CBFb FRET ratio 530/480, 1 h; Q01196+Q13951;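 active = inhibition over about 50% at 20 µM in the single-dose screen, limit read from the data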;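 also: 0% = DMSO wells and 100% = excess unlabeled CBFb competitor control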
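test system = Cerulean-tagged RUNX1 Runt domain (FRET donor) fusion protein | reagent = Venus-CBFb binding partner, 100 nM | incubation = protein complex preformed 1 h, compound exposure 1 h, room temperature, dark | detection = FRET fluorescence | read-out basis = loss of energy transfer signal | controls = 5 µM unlabeled CBFb as full-inhibition high control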
Runt-SMMHC FRET: Runt domain-CBFb-SMMHC interaction inhibition | hit rate 0.74% among 220,000 | AID 1434 | inhibition, % at 20 µM | Cerulean-Runt/Venus-CBFb-SMMHC FRET ratio 530/480, 1 h | Q01196+Q13951;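 active = mean inhibition across duplicate retests at 20 µM reaching about 50%, limit read from the data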;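 also: 0% = DMSO wells and 100% = wells with excess untagged CBFb-SMMHC; inhibitors lower the FRET ratio by blocking Runt binding to CBFb-SMMHC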
RanGTP-Impb inh: disruptors of Ran-importin-beta complex formation – biochemical, FRET, CFP-Ran, YFP-importin-beta, homogeneous, primary screen | cell-free CFP-Ran/YFP-importin-beta FRET ratio | inhibition, % (test concentration not listed) | hit rate 1.1% among 300,000;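 active = more than half of the replicate wells show a fall in the fluorescence ratio signal beyond about 16%, limit read from the data, passing the limit was not always enough; inconclusive = exactly half of the replicate wells pass the set limit; inactive = fewer than half of replicates pass the limit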;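 also: 0% = DMSO wells and 100% = Ran loaded with GDP instead of GTP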
Rce1 inh: blocks yeast Ras-converting enzyme. Q03530. yeast membranes, quenched prenylated peptide cleavage fluorescence. calls only. hit rate 0.27% among 290,000;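 active = fall in fluorescence gain of 50% or more versus controls, with final raw signal at or below 3038400; inconclusive = same 50% fall but final raw signal above 3038400; inactive = fall in fluorescence gain under 50%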;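 also: plate controls were neutral control wells for no effect and wells lacking membranes for full effect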
Target sequence (Q03530 whole entry, looked up): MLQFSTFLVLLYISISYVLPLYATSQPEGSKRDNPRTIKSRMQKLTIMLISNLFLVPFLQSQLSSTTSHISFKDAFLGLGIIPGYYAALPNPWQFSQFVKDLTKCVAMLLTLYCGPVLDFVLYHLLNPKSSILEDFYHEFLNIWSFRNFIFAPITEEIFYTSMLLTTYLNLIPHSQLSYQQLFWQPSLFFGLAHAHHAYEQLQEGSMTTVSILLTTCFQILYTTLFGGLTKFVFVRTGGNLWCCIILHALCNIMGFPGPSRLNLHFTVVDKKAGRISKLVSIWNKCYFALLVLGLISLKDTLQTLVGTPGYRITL
* hit, by the source's call; i = inactive; ? = inconclusive; . = no result given; + = active, no number.

SMILES	Vif imaging	Runt-CBFb FRET	Runt-SMMHC FRET	RanGTP-Impb inh	Rce1 inh
Nc1c(C(=O)NCC2CCCO2)c2nc3ccccc3nc2n1-c1ccccc1 (stereo unspecified)	-9	83*	-20	78*	i
CN(C)c1ccc(C(CNC(=O)COc2ccc(Cl)cc2)N2CCCC2)cc1 (stereo unspecified)	3	.	.	0	i
Cc1ccc(S(=O)(=O)N[C@@H](Cc2ccccc2)C(=O)N2CCC(C(=O)N[C@@H](CCC(N)=O)C(=O)O)CC2)cc1	59*	.	.	-1	i
CCOC(=O)C1CCN(Cc2cc(Cl)c3ccccc3c2O)CC1	7	.	.	0	i
COc1ccccc1OCCC(=O)OCC(=O)Nc1ccc(Br)cc1F	-2	0	3	-4	i
Cc1cccc(-c2oc3ccccc3c2-c2ccc3c(c2)OCO3)c1	-10	.	.	3	+
Cc1ccnc(SC2CC(=O)N(c3ccc(F)cc3)C2=O)n1 (stereo unspecified)	-2	.	.	-1	i
Cc1ccc2nc(-c3sc4nc(C)ccc4c3N)[nH]c2c1	-12	4	-10	2	i
CCc1nc2ccc(C(=O)Nc3ccc4c(c3)OCC(=O)N4)cn2c1N(CC)Cc1cccc(Br)c1	1	.	.	.	.
CCCCCCCCOC(=O)c1cc([N+](=O)[O-])c(Sc2ncnc3nc[nH]c23)c([N+](=O)[O-])c1	15	.	.	.	.
CCC(NC(=O)N(Cc1ccccc1)Cc1ccc2c(c1)OCO2)(C(F)(F)F)C(F)(F)F	2	2	0	0	i
CCN1CCCC1CNS(=O)(=O)c1cccc(C(F)(F)F)c1 (stereo unspecified)	2	-3	5	-1	i
O=c1cc(-c2ccc(O)cc2)oc2cc(O)c(C3OC(CO)C(O)C(O)C3O)c(O)c12 (stereo unspecified)	?	38	87*	7	.
COc1ccc(OC)c(NC(=O)c2cc3ccccc3cc2OC)c1	51*	.	.	-1	i
CCN(C(=O)c1cccc(S(=O)(=O)N(C)C)c1)C12CC3CC(CC(C3)C1)C2	6	.	.	0	i
COc1ccccc1/C=C/C=N/NC(=O)c1ccc2nc[nH]c2c1	.	.	0	5	i
CCN1CCc2c(sc(NC(=O)c3ccc(S(=O)(=O)N(CC)c4ccccc4)cc3)c2C(N)=O)C1	i	.	.	72*	i
O=C(COc1ccccc1Br)Nc1ccc(S(=O)(=O)N2CCCC2)cc1	-10	.	.	.	.
CCOC(=O)CNC(=O)C1CCCc2c1[nH]c1ccc(Cl)cc21 (stereo unspecified)	16	2	-7	-1	i
Oc1ccc(N=C/C=C/c2cccc(Br)c2)cc1-c1nc2ccccc2s1	1	23	29	38*	i
COc1ccc(-c2ccc(-c3nnc(-c4cc(OC)ccc4OC)o3)cc2)cc1	14	0	3	?	+
O=C1CC2(CCN(C(=O)c3cccc([N+](=O)[O-])c3)CC2)Oc2ccccc21	-2	.	.	1	i
Cc1cc(NCCCO)n2c(nc3ccccc32)c1C#N	-8	10	39	56*	i
COCCNC(=O)c1cc2cc3ccc(OC)cc3nc2o1	-13	.	.	4	i
CCCCC(=O)NCc1ccc2c(c1)cc(C)n2C	68*	0	-14	7	i
SMILES	Vif imaging	Runt-CBFb FRET	Runt-SMMHC FRET	RanGTP-Impb inh	Rce1 inh
COc1ccccc1/C=C1/SC(=S)N(C(C)C(=O)NC2C=CS(=O)(=O)C2)C1=O (stereo unspecified)	55*	.	.	7	i
CCOc1ccccc1N1CCN(Cc2c(C)n(C)n(-c3ccccc3)c2=O)CC1	2	-1	0	1	i
CSc1nc(-c2ccccc2)nc(N2CCCC2)c1C(C)=O	0	-1	-1	1	i
FC(F)(F)c1cc(NC2CCCCC2)ccn1	1	.	.	-2	i
Cc1csc(NC(=O)c2cc3c(s2)-c2ccccc2OC3)n1	-29	2	-12	49*	i
COC(=O)N1C(=O)[C@@](c2ccc(OC)cc2)(C(C)C)N1C(=O)OC	11	.	.	1	i
CCC(=O)Nc1sc2c(c1C(N)=O)CCN(Cc1ccccc1)C2	33	.	.	134*	i
CCCS(=O)(=O)NC(=O)C1(C)CCCN(C(=O)C2(c3ccc(Cl)cc3)CCCC2)C1 (stereo unspecified)	-2	.	.	.	.
COc1cc2ccc(=O)oc2c(O)c1OCC=C(C)C	-3	61*	62*	9	i
COc1ccccc1-n1c(C)nc2cc(C(=O)NCC3CCCO3)ccc21 (stereo unspecified)	-2	.	.	1	i
CCOCCCNC(=O)C(c1ccc(Cl)cc1)N(Cc1ccc2c(c1)OCO2)C(=O)CNC(C)=O (stereo unspecified)	-2	-2	1	-3	.
COCCCNC(=O)c1cc2c(=O)n3cc(C)ccc3nc2nc1NCC1CCCO1 (stereo unspecified)	.	19	60*	173*	i
CCOC(=O)c1[nH]c(CO)c(C(=O)OCC)c1C	-4	-2	-1	0	i
NC(=O)c1cccc2c3c([nH]c12)CCCC3	0	1	4	85*	i
COc1ccc(OC)c(C2C(C#N)=C(N)Oc3cc(N)ccc32)c1 (stereo unspecified)	5	30	33	47*	i
CCOC(=O)C1CCCc2c1[nH]c1c(C(N)=O)cccc21 (stereo unspecified)	15	1	4	25*	i
CCN1CCCC1CNS(=O)(=O)c1ccc(F)c(Cl)c1 (stereo unspecified)	51*	.	.	9	i
Cc1ccc2cc(C#N)c(N3CCN(C(=O)c4cccs4)CC3)nc2c1	-1	.	.	8	i
CC(C)(C)c1ccc(-c2noc(CCC(=O)NCC3CCCO3)n2)cc1 (stereo unspecified)	-3	0	-4	2	i
O=C(COc1nncc2ccccc12)Nc1ccc(F)c(F)c1	21	1	1	1	.
COc1ccc2ccc(OC)c(/C=N/n3cnnc3)c2c1	2	.	.	6	i
Cc1csc2c(=O)sc(NC(=O)c3ccco3)nc12	-10	34	59*	1	i
O=S1c2ccccc2Sc2ccccc21	5	.	.	.	.
COc1ccc(NC(=O)Nc2ccccn2)cc1OC	-2	-1	-4	27*	i
O=C(NC(=S)N1CCCCC1c1cccnc1)c1ccc(F)cc1 (stereo unspecified)	8	.	.	19*	i
SMILES	Vif imaging	Runt-CBFb FRET	Runt-SMMHC FRET	RanGTP-Impb inh	Rce1 inh
Cc1ccc(-c2cc(C(=O)N/N=C/c3ccco3)n[nH]2)s1	3	24	1	-1	i
COc1cc(/C=C(\C#N)C(=O)Nc2cccc3ncccc23)ccc1O	.	84*	92*	63*	i
CCOc1ccc2[nH]c(=O)c(CN(CCN3CCOCC3)Cc3nnnn3C(C)(C)CC)cc2c1	12	-4	-23	-4	+
COc1ccc2nc(C)cc(Nc3ccc(C)cc3)c2c1	6	.	.	2	i
O=C(O)c1ccc(-c2ccc(/C=C3\NC(=O)N(Cc4ccc(Cl)cc4)C3=O)o2)cc1Cl	-12	20	21	58*	i
COc1cc(C2=NOC(C(=O)Nc3cc(C)on3)C2)cc(OC)c1OC (stereo unspecified)	0	9	-2	20*	i
C=CC[C@@H](CC(=O)N(CCO)Cc1ccccc1)C(=O)N[C@H](COC(=O)[C@@H](CC=C)Cc1ccc(F)cc1)C(C)(C)C	55*	.	.	.	.

Source: PubChem
